In ChEMBL document CHEMBL4138091, “Quinazoline based α1-adrenoreceptor antagonists with potent antiproliferative activity in human prostate cancer cell lines” (Eur J Med Chem, 2017):
Activity calls are given as the source filed them. The rule behind the calls is not given here.

Columns and labels:
[1] = target: T1, Alpha-1A adrenergic receptor (Homo sapiens, UniProt P35348); experiment: Displacement of [3H]prazosin from human alpha1A adrenoceptor expressed in CHO cell membranes after 30 mins
T1 sequence (P35348 whole entry): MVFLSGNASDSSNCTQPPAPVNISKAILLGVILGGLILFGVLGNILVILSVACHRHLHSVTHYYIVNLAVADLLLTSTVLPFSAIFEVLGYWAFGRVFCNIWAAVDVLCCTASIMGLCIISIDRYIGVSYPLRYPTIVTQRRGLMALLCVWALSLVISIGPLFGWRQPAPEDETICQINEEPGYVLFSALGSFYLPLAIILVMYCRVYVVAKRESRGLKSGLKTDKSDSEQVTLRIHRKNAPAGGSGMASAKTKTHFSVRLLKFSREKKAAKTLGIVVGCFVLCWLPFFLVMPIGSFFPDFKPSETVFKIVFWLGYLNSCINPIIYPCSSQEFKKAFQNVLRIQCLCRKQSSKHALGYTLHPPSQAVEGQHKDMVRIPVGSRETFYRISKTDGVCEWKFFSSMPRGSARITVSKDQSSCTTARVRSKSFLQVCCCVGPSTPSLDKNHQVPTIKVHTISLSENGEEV

[2] = target: T2, Alpha-1B adrenergic receptor (Homo sapiens, UniProt P35368); experiment: Displacement of [3H]prazosin from human alpha1B adrenoceptor expressed in CHO cell membranes after 30 mins
T2 sequence (P35368 whole entry): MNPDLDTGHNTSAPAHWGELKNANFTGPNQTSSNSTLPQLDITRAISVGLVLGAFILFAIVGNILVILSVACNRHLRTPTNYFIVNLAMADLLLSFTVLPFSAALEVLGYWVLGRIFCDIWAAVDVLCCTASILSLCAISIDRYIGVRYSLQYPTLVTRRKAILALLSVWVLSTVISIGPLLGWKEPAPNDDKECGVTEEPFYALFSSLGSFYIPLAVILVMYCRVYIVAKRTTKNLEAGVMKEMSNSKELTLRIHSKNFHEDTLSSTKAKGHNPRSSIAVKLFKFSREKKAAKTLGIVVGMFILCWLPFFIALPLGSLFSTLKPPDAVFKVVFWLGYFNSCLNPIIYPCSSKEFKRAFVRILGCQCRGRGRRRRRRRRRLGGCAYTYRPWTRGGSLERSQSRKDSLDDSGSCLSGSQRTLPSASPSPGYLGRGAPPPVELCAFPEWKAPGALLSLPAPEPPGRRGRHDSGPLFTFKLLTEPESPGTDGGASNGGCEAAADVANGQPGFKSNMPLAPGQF

[3] = target: T3, Alpha-1D adrenergic receptor (Homo sapiens, UniProt P25100); experiment: Displacement of [3H]prazosin from human alpha1D adrenoceptor expressed in CHO cell membranes after 30 mins
T3 sequence (P25100 whole entry): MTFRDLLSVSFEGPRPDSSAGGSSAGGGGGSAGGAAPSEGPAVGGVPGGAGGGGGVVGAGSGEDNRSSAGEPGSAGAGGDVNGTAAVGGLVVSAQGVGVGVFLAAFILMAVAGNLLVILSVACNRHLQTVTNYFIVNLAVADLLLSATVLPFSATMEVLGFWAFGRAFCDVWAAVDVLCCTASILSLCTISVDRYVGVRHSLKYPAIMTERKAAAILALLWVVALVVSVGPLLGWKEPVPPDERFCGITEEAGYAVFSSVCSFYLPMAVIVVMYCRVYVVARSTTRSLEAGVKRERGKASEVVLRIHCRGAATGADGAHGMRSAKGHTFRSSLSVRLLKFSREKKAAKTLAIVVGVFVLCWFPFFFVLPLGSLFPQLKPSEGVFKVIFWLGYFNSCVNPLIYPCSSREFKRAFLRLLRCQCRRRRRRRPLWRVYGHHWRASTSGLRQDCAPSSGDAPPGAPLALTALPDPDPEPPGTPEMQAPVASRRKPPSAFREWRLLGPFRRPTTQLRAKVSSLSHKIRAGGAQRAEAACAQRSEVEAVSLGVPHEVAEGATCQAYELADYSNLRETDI

[4] = test system: Panel NCI-60 (60 carcinoma cell lines); experiment: Antiproliferative activity against human NCI60 cells at 10 uM after 48 hrs by SRB assay; format: functional, cell-based
In short: (§1)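 NCI one-dose screen at 10 µM across 60 human tumour lines, 48 h exposure; growth given relative to no-drug control and to time-zero cell number, so 0–100 means inhibition and below 0 lethality; 100 means no inhibition.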

LNCaP [5] = experiment: Induction of necrosis in human LNCAP cells assessed as loss of plasma membrane integrity at 1 to 10 uM after 24 hrs by trypan blue staining-based Neubauer hemocytometric method; format: functional, cell-based
In short: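 LNCaP cells seeded at 1 × 10⁶ cells/well, treated 1–10 µM for 24 h at 37 °C, 5% CO₂; scraped into PBS, mixed 1:1 with 0.5% trypan blue, counted on a Neubauer hemocytometer; percentage of stained cells from at least 3 separate counts.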

LNCaP [6] = experiment: Induction of apoptosis in human LNCAP cells assessed as increase in DNA fragmentation at 1 to 10 uM after 24 hrs by spectrophotometer relative to control; format: functional
In short: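 LNCaP cells seeded at 1 × 10³ cells/well, treated 1–10 µM for 24 h at 37 °C, 5% CO₂; lysed 30 min, centrifuged, supernatant ELISA with biotin anti-histone and peroxidase anti-DNA antibodies on streptavidin plate, ABTS 20 min, read 405 nm. Fold increase = treated/untreated absorbance; mean ± SD, three independent experiments.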

LNCaP [7] = experiment: Antioxidant activity in human LNCAP cells assessed as inhibition of t-BuOOH-induced ROS level at 1 to 10 uM after 30 mins by DCFH-DA dye-based spectrofluorometric analysis relative to control; format: functional
LNCaP [8] = experiment: Prooxidant activity in human LNCAP cells assessed as increase in depletion of intercellular GSH level at 1 to 10 uM after 24 hrs by MCB dye-based spectrofluorometric analysis; format: functional, cell-based
In short: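 LNCaP cells seeded at 2 × 10⁴ cells/well, treated 1–10 µM for 24 h at 37 °C, 5% CO₂; washed, 50 µM monochlorobimane in PBS 30 min at 37 °C, fluorescence read at excitation 360 nm, emission 465 nm; arbitrary fluorescence units; mean ± SD, three independent experiments.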

DU-145 [9] = experiment: Antiproliferative activity against human DU145 cells at 0.1 to 50 uM after 120 hrs by MTT assay; format: functional, cell-based
In short: (§2)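 DU-145, PC-3 and LNCaP cells grown in RPMI with 10% fetal calf serum, 37 °C, 5% CO₂; seeded at 5 × 10³ cells/well, exposed to 0.1–50 µM for 120 h. After PBS wash, MTT (5 mg/mL) in PBS 4 h, formazan dissolved in isopropanol, read at 570 nm. Viability as % of untreated; IC50 from at least three independent dose-response curves.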

PC-3 [10] = experiment: Antiproliferative activity against human PC3 cells at 0.1 to 50 uM after 120 hrs by MTT assay; format: functional, cell-based; in short: as §2
LNCaP [11] = experiment: Antiproliferative activity against human LNCAP cells at 0.1 to 50 uM after 120 hrs by MTT assay; format: functional, cell-based; in short: as §2
DU-145 [12] = experiment: Antiproliferative activity against human DU145 cells at 10 uM after 48 hrs by SRB assay relative to control; format: functional; in short: as §1
PC-3 [13] = experiment: Growth inhibition of human PC3 cells at 10 uM after 48 hrs by SRB assay relative to control; format: functional; conditions: PC-3, 48 h, read-out: GI; in short: as §1
DU-145 [14] = experiment: Antiproliferative activity against human DU145 cells after 120 hrs by MTT assay; format: functional, cell-based; conditions: DU-145, 120 h; in short: as §2
PC-3 [15] = experiment: Antiproliferative activity against human PC3 cells after 120 hrs by MTT assay; format: functional, cell-based; conditions: PC-3, 120 h; in short: as §2
LNCaP [16] = experiment: Antiproliferative activity against human LNCAP cells after 120 hrs by MTT assay; format: functional, cell-based; in short: as §2
LNCaP [17] = experiment: Induction of apoptosis in human LNCAP cells assessed as increase in DNA fragmentation at 10 uM after 24 hrs by spectrophotometer relative to control; format: functional
In short: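 LNCaP cells seeded at 1 × 10³ cells/well, exposed to compounds (1–10 µM range) for 24 h at 37 °C, 5% CO₂; lysed, supernatant run in Cell Death Detection ELISAplus (biotin anti-histone/peroxidase anti-DNA on streptavidin plate, ABTS substrate 20 min); absorbance 405 nm. DNA fragmentation given as fold increase, treated/untreated absorbance; mean SD of three independent experiments, t-test vs untreated.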

| Ki [1] [nM] | Ki [2] [nM] | Ki [3] [nM] | IC50 (DU-145 [14]) [nM] | IC50 (PC-3 [15]) [nM] | IC50 (LNCaP [16]) [nM] | Structure (SMILES) | Activity [4] | Activity (LNCaP [5]) | Activity (LNCaP [6]) | inhibition (LNCaP [7]) | Activity (LNCaP [8]) | Activity (DU-145 [9]) | Activity (PC-3 [10]) | Activity (LNCaP [11]) | Activity (DU-145 [12]) [%] | inhibition of growth at 10 µM (PC-3 [13]) [%] | fold change (FC) (LNCaP [17]) |
| --- | --- | --- | --- | --- | --- | --- | --- | --- | --- | --- | --- | --- | --- | --- | --- | --- | --- |
| 191 | 55 | 28.2 |  |  |  | COc1cc2nc(N3CCC[C@H](N)C3)nc(N)c2cc1OC | inactive | inactive | inactive | inactive | inactive | inactive | inactive | inactive |  |  |  |
| 120 | 25.1 | 33.9 | 17800 | 18600 | 5780 | COc1cc2nc(N3CCC[C@@H](NC4=CC(=O)c5ccccc5C4=O)C3)nc(N)c2cc1OC | Active |  |  |  |  |  |  |  | 54 | 45.5 |  |
|  |  |  | 30600 | 12100 | 10500 | COc1cc2nc(N3CCN(C(=O)C4COc5ccccc5O4)CC3)nc(N)c2cc1OC (configuration not stated) [DOXAZOSIN] |  | inactive |  |  |  |  |  |  |  |  | 2.2 |
| 18.2 | 63.1 | 49 |  |  |  | COc1cc2nc(N3CCC[C@H](NC(=O)[C@H]4COc5ccccc5O4)C3)nc(N)c2cc1OC | inactive |  |  |  |  | inactive | inactive | inactive |  |  |  |
| 110 | 42.7 | 37.2 |  |  |  | COc1cc2nc(N3CCC[C@@H](NC(=O)c4ccco4)C3)nc(N)c2cc1OC | inactive |  |  |  |  | inactive | inactive | inactive |  |  |  |
| > 1000 | 316 | > 1000 |  |  |  | COc1cc2nc(N3CCC[C@@H](NC(=O)[C@@H]4COc5ccccc5O4)C3)nc(N)c2cc1OC |  |  |  |  |  |  |  |  |  |  |  |
